Reference: ChEMBL document CHEMBL1671800, “Synthesis and antimycobacterial properties of N-substituted 6-amino-5-cyanopyrazine-2-carboxamides” (2011)
Converted amounts (≈) assume the structure as drawn. The source made the active and inactive calls. No cut-off for these calls is given here.

Columns and labels:
Candida albicans [1] = assay: Antifungal activity against Candida albicans ATCC 44859 after 24 hrs by broth microdilution method; type: functional; settings: ATCC 44859, 24 h
Method in brief: (§1)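 Broth microdilution. Compounds in DMSO were diluted twofold in RPMI 1640 with glutamine, buffered to pH 7.0 with MOPS. Final DMSO was at most 2.5% (v/v). Plates were incubated statically, in the dark and humid, at 35 °C and read at 24 and 48 h.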

Klebsiella pneumoniae [2] = assay: Antibacterial activity against ESBL-positive Klebsiella pneumoniae J 14368/08 after 24 to 48 hrs by broth microdilution method; type: functional, organism-based
Pichia kudriavzevii [3] = assay: Antifungal activity against Candida krusei E28 after 48 hrs by broth microdilution method; type: functional; settings: E28, 48 h; method in brief: as §1
[4] = tested on: Trichophyton mentagrophytes; assay: Antifungal activity against Trichophyton mentagrophytes 445 after 120 hrs by broth microdilution method; type: functional; settings: Trichophyton mentagrophytes, 445, 120 h
Method in brief: (§2)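 Trichophyton mentagrophytes was tested by twofold broth microdilution in MOPS-buffered RPMI 1640 with glutamine, pH 7.0, with final DMSO at most 2.5% (v/v). Incubation was static, dark and humid at 35 °C, and plates were read at 72 and 120 h.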

Lichtheimia corymbifera [5] = assay: Antifungal activity against Absidia corymbifera 272 after 24 hrs by broth microdilution method; type: functional; settings: Lichtheimia corymbifera, 272, 24 h; method in brief: as §1
Pseudomonas aeruginosa = assay: Antibacterial activity against Pseudomonas aeruginosa CCM 1961 after 24 to 48 hrs by broth microdilution method; type: functional, organism-based
Method in brief: (§3)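 Strains subcultured on Mueller-Hinton agar at 35 °C and passaged onto MHA before testing. Inoculum suspended in sterile 0.85% saline and adjusted to 0.5 McFarland (1.5×10^8 CFU/mL). Compounds in DMSO (final ≤1% v/v) in Mueller-Hinton broth at pH 7.0, with medium and DMSO-alone controls. Static incubation at 35 °C; MIC taken as 95% growth inhibition versus control at 24 and 48 h.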

Candida albicans [6] = assay: Antifungal activity against Candida albicans ATCC 44859 after 48 hrs by broth microdilution method; type: functional; settings: ATCC 44859, 48 h; method in brief: as §1
Pichia kudriavzevii [7] = assay: Antifungal activity against Candida krusei E28 after 24 hrs by broth microdilution method; type: functional; settings: E28, 24 h; method in brief: as §1
Staphylococcus aureus [8] = assay: Antibacterial activity against Staphylococcus aureus CCM 4516/08 after 24 to 48 hrs by broth microdilution method; type: functional, organism-based; method in brief: as §3
Enterobacter sp. = assay: Antibacterial activity against Enterobacter sp. J 14365/ 08 after 24 to 48 hrs by broth microdilution method; type: functional, organism-based
[9] = tested on: Trichophyton mentagrophytes; assay: Antifungal activity against Trichophyton mentagrophytes 445 after 72 hrs by broth microdilution method; type: functional; settings: Trichophyton mentagrophytes, 445, 72 h; method in brief: as §2
[10] = tested on: Mycobacterium tuberculosis; assay: Antimycobacterial activity against Mycobacterium tuberculosis H37Rv CNCTC My 331/88 after 14 days by microdilution method; type: functional; settings: H37Rv CNCTC My 331/88, 336 h
Method in brief: (§4)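 Compounds in DMSO were diluted in Šula's semisynthetic medium, pH 5.5, to final 200–3.125 μg/mL, with DMSO at most 1% (v/v). Mycobacteria were added as a suspension in isotonic saline and grown at 37 °C. MIC was read visually after 14 days as the lowest concentration inhibiting growth.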

Mycobacterium avium [11] = assay: Antimycobacterial activity against Mycobacterium avium CNCTC My 80/72 after 14 days by microdilution method; type: functional; settings: CNCTC My 80/72, 336 h; method in brief: as §4
Aspergillus fumigatus [12] = assay: Antifungal activity against Aspergillus fumigatus 231 after 48 hrs by broth microdilution method; type: functional; settings: Aspergillus fumigatus, 231, 48 h; method in brief: as §1
Escherichia coli = assay: Antibacterial activity against Escherichia coli CCM 4517 after 24 to 48 hrs by broth microdilution method; type: functional, organism-based; method in brief: as §3
Candida tropicalis [13] = assay: Antifungal activity against Candida tropicalis 156 after 24 hrs by broth microdilution method; type: functional; settings: Candida tropicalis, 156, 24 h; method in brief: as §1
Klebsiella pneumoniae [14] = assay: Antibacterial activity against Klebsiella pneumoniae D11750/08 after 24 to 48 hrs by broth microdilution method; type: functional, organism-based
Trichosporon beigelii [15] = assay: Antifungal activity against Trichosporon beigelii 1188 after 48 hrs by broth microdilution method; type: functional; settings: Trichosporon beigelii, 1188, 48 h; method in brief: as §1
Mycobacterium avium [16] = assay: Antimycobacterial activity against Mycobacterium avium CNCTC My 152/73 after 14 days by microdilution method; type: functional; settings: CNCTC My 152/73, 336 h; method in brief: as §4
Staphylococcus aureus [17] = assay: Antibacterial activity against methicillin-resistant Staphylococcus aureus H 5996/08 after 24 to 48 hrs by broth microdilution method; type: functional, organism-based
Method in brief: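 Strains were subcultured on Mueller-Hinton agar at 35 °C, and the inoculum was suspended in 0.85% saline to 0.5 McFarland (1.5×10^8 CFU/mL). Microdilution was done in Mueller-Hinton broth, pH 7.0, with final DMSO at most 1% (v/v). MIC, set at 95% growth inhibition versus control, was read after 24 and 48 h of static incubation at 35 °C.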

[18] = tested on: Staphylococcus epidermidis; assay: Antibacterial activity against Staphylococcus epidermidis H 6966/08 after 24 to 48 hrs by broth microdilution method; type: functional, organism-based
Nakaseomyces glabratus [19] = assay: Antifungal activity against Candida glabrata 20/I after 48 hrs by broth microdilution method; type: functional; method in brief: as §1
Trichosporon beigelii [20] = assay: Antifungal activity against Trichosporon beigelii 1188 after 24 hrs by broth microdilution method; type: functional; settings: Trichosporon beigelii, 1188, 24 h; method in brief: as §1
Mycobacterium kansasii = assay: Antimycobacterial activity against Mycobacterium kansasii CNCTC My 235/80 after 6 days by microdilution method; type: functional; settings: CNCTC My 235/80, 144 h
Method in brief: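 Compounds were dissolved in DMSO and diluted in Šula's semisynthetic medium at pH 5.5, at final concentrations of 200 to 3.125 μg/mL in twofold steps; DMSO stayed ≤1% v/v. The strain was added as a suspension in isotonic saline and incubated at 37 °C. Growth was read visually after 6 days; MIC is the lowest concentration that inhibited growth. Pyrazinamide served as standard.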

Aspergillus fumigatus [21] = assay: Antifungal activity against Aspergillus fumigatus 231 after 24 hrs by broth microdilution method; type: functional; settings: Aspergillus fumigatus, 231, 24 h; method in brief: as §1
Candida tropicalis [22] = assay: Antifungal activity against Candida tropicalis 156 after 48 hrs by broth microdilution method; type: functional; settings: Candida tropicalis, 156, 48 h; method in brief: as §1
Lichtheimia corymbifera [23] = assay: Antifungal activity against Absidia corymbifera 272 after 48 hrs by broth microdilution method; type: functional; settings: Lichtheimia corymbifera, 272, 48 h; method in brief: as §1
Nakaseomyces glabratus [24] = assay: Antifungal activity against Candida glabrata 20/I after 24 hrs by broth microdilution method; type: functional; method in brief: as §1

`N#Cc1ncc(C(N)=O)nc1Cl` was tested, and the MIC (Candida albicans [1]) was 125 µM (≈ 22.8 µg/mL), the Activity (Klebsiella pneumoniae [2]) was “inactive” and the MIC (Pichia kudriavzevii [3]) was over 500 µM. For the same compound, the MIC [4] was 62.5 µM (≈ 11.4 µg/mL), the MIC (Lichtheimia corymbifera [5]) was 250 µM (≈ 45.6 µg/mL) and the Activity (Pseudomonas aeruginosa) was “inactive”. For the same compound, the MIC (Candida albicans [6]) was 125 µM (≈ 22.8 µg/mL), the MIC (Pichia kudriavzevii [7]) was over 500 µM and the Activity (Staphylococcus aureus [8]) was “inactive”. For the same compound, the Activity (Enterobacter sp.) was “inactive”, the MIC [9] was 62.5 µM (≈ 11.4 µg/mL) and the MIC [10] was 25 µg/mL (≈ 137 µM). The MIC (Mycobacterium avium [11]) was 25 µg/mL (≈ 137 µM), the MIC (Aspergillus fumigatus [12]) was over 500 µM and the Activity (Escherichia coli) was “inactive”. The MIC (Candida tropicalis [13]) was over 500 µM, the Activity (Klebsiella pneumoniae [14]) was “inactive” and the MIC (Trichosporon beigelii [15]) was over 500 µM. For the same compound, the MIC (Mycobacterium avium [16]) was 25 µg/mL (≈ 137 µM), the Activity (Staphylococcus aureus [17]) was “inactive” and the Activity [18] was “inactive”. The MIC (Nakaseomyces glabratus [19]) was over 500 µM, the MIC (Trichosporon beigelii [20]) was over 500 µM and the MIC (Mycobacterium kansasii) was 25 µg/mL (≈ 137 µM). It also gave an MIC (Aspergillus fumigatus [21]) of over 500 µM, an MIC (Candida tropicalis [22]) of over 500 µM and an MIC (Lichtheimia corymbifera [23]) of 250 µM (≈ 45.6 µg/mL). It also gave an MIC (Nakaseomyces glabratus [24]) of over 500 µM.

With `CCCCCNc1nc(C(N)=O)cnc1C#N` the MIC (Candida albicans [1]) was 250 µM (≈ 58.3 µg/mL), the Activity (Klebsiella pneumoniae [2]) was “inactive” and the MIC (Pichia kudriavzevii [3]) was 250 µM (≈ 58.3 µg/mL). The MIC [4] was over 250 µM, the MIC (Lichtheimia corymbifera [5]) was 125 µM (≈ 29.2 µg/mL) and the Activity (Pseudomonas aeruginosa) was “inactive”. The MIC (Candida albicans [6]) was over 250 µM, the MIC (Pichia kudriavzevii [7]) was 62.5 µM (≈ 14.6 µg/mL) and the Activity (Staphylococcus aureus [8]) was “inactive”. The Activity (Enterobacter sp.) was “inactive”, the MIC [9] was over 250 µM and the MIC [10] was over 200 µg/mL. The MIC (Mycobacterium avium [11]) was over 200 µg/mL, the MIC (Aspergillus fumigatus [12]) was over 250 µM and the Activity (Escherichia coli) was “inactive”. For the same compound, the MIC (Candida tropicalis [13]) was over 250 µM, the Activity (Klebsiella pneumoniae [14]) was “inactive” and the MIC (Trichosporon beigelii [15]) was over 250 µM. For the same compound, the MIC (Mycobacterium avium [16]) was over 200 µg/mL, the Activity (Staphylococcus aureus [17]) was “inactive” and the Activity [18] was “inactive”. The MIC (Nakaseomyces glabratus [19]) was over 250 µM, the MIC (Trichosporon beigelii [20]) was over 250 µM and the MIC (Mycobacterium kansasii) was over 200 µg/mL. It also gave an MIC (Aspergillus fumigatus [21]) of 250 µM (≈ 58.3 µg/mL), an MIC (Candida tropicalis [22]) of over 250 µM and an MIC (Lichtheimia corymbifera [23]) of over 250 µM. The MIC (Nakaseomyces glabratus [24]) was 250 µM (≈ 58.3 µg/mL).
